What was measured:
[1] = tested on: COS-1 cells; assay: Semi-quantitative imaging assay of QD uptake and endosomal escape; format: cell-based, African Green Monkey
[2] = tested on: Primary human dermal fibroblasts; assay: Semi-quantitative imaging assay of QD uptake and endosomal escape; format: cell-based
Method in brief: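 Peptides were self-assembled onto 550 nm CdSe/ZnS QDs in DMEM with 25 mM HEPES at 25°C for 20–30 min (QDs typically 80–150 nM final). Cells on fibronectin-coated coverglass were exposed for 2 h at 37°C with Tf-Cy5 (50 µg/mL) to mark endosomes, then washed, cultured 48 h, fixed in 3.7% paraformaldehyde and DAPI-stained. Individual cells were imaged and classed for QD uptake (none/low/moderate/high) and endosomal escape.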

[3] = tested on: COS-1 cells; assay: Cellular viability after exposure to QD-peptide conjugates; format: cell-based, African Green Monkey
[4] = tested on: Hela cells; assay: as above; format: cell-based, human; conditions: exposure to 100 nM of 75 peptide/QD
[5] = tested on: HEK 293 cells; assay: as above; format: cell-based, human; conditions: exposure to 100 nM of 75 peptide/QD
[6] = tested on: A549 cells; assay: as above; format: cell-based, human; conditions: exposure to 100 nM of 75 peptide/QD
[7] = tested on: PC12 cells; assay: as above; format: cell-based, rat; conditions: exposure to 100 nM of 75 peptide/QD
[8] = tested on: Primary human dermal fibroblasts; assay: as above; format: cell-based; conditions: exposure to 100 nM of 75 peptide/QD
[9] = tested on: cultured cells; conditions: preliminary screening of QD cellular delivery; cited from earlier work

Substance: WG•(Dap^Pal)•VKIKK•P9•GG•H6 [JB577]
- % Escape in cells with uptake ([1]; 100 nM 550 nm QDs, 75 peptides/QD, 2 h incubation, 48 h culture): ~ 77%
- Endosomal escape / intracellular localization of QDs, result in words ([1]; QD-peptide conjugates, SAR comparison with JB577): well-dispersed throughout the cytosol
- Overall uptake/escape: QD uptake class ([1]; first word of the cell, 100 nM QDs, 75 peptides/QD, 48 h culture): high/high (high (>60% uptake))
- Overall uptake/escape: QD uptake class ([2]; first word of the cell): high (high (>60% uptake))
- Overall uptake/escape: endosomal escape class ([2]; second word of the cell): moderate (moderate (30–70%))
- Cellular viability, continuous 48 h exposure, peptide alone ([3]; continuous 48 h exposure to peptide alone): 87±7%
- Cellular viability, continuous 48 h exposure, QD conjugates ([3]; continuous 48 h exposure to peptide-QD conjugates): 97±6%
- Cellular viability (%) ([3]; exposure to 100 nM of 75 peptide/QD): 98 ±4%
- Cellular viability (%) [4]: 98 ±1%
- Cellular viability (%) [5]: 87 ±5%
- Cellular viability (%) [6]: 96 ±3%
- Cellular viability (%) [7]: 97 ±10%
- Cellular viability (%) [8]: 92 ±6%
- Time after delivery at which cytosolic release peaked [9]: ~ 48 h
- Time of endocytic uptake of QDs [9]: 1 to 2 h

Reference: article PMC3880025 (ACS nano, 2013)
